Calls of active or inactive are those of the source. The rule behind the calls is not given here.
Experiments:
Neuronal progenitor cell [1] = experiment: Induction of neuronal differentiation in mouse neuronal progenitor cells assessed as expression of Map2 at 1 uM treated for every second day for 4 days by immunofluorescence staining method; format: functional
Method in brief: (§1)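 Neural stem/progenitor cells dissociated from embryonic day 14 mouse cerebrum. Cultured 24 h after seeding, then given 1 μM analogue every second day for 4 days. Immunofluorescence with Map2 (neurons, red) and Gfap (astrocytes, green), nuclei counterstained with DAPI. Imaged by confocal laser microscopy; the legend states staining after 48 h.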

Neuronal progenitor cell [2] = experiment: Induction of neuronal differentiation in mouse neuronal progenitor cells assessed as expression of Gfap at 1 uM treated for every second day for 4 days by immunofluorescence staining method; format: functional; method in brief: as §1
Neuronal progenitor cell [3] = experiment: Induction of neuronal differentiation in mouse neuronal progenitor cells assessed as relative ratio of expression of Map2/Gfap mRNA at 1 uM treated for every second day for 4 days by RT-PCR analysis; format: functional
Method in brief: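 E14 mouse cerebral progenitor cells, cultured 24 h, then treated with 1.0 × 10−6 M compound or ethanol for 4 days. mRNA extracted; Map2, Gfap and β-actin levels quantitated by real-time PCR, and the Map2/Gfap ratio calculated. Means of three independent experiments ± SD. Dunnett's t-test versus EtOH.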

[4] = Induction of neuronal differentiation in mouse neuronal progenitor cells assessed as expression of Map2 at 1 uM treated for every second day for 4 days by real-time PCR method relative to control

SMILES | Activity (Neuronal progenitor cell [1]) | Activity (Neuronal progenitor cell [2]) | Activity (Neuronal progenitor cell [3]) | fold change (FC) [4]
CC1=C(C/C=C(\C)CC/C=C(\C)CC/C=C(\C)Cc2cccc(C)c2)C(=O)c2ccccc2C1=O | Active | inactive | Active | 1.5
CC(C)=CCC/C(C)=C/CC/C(C)=C/CC1=C(C)C(=O)c2ccccc2C1=O | – | – | Active | –
C/C(=C\CO)CC/C=C(\C)CC/C=C(\C)Cc1cccc(C)c1 | Active | inactive | – | –
CC1=C(C/C=C(\C)CC/C=C(\C)CC/C=C(\C)Cc2ccccc2)C(=O)c2ccccc2C1=O | Active | inactive | – | 1.5
C/C(=C\CO)CC/C=C(\C)Cc1ccc(-c2ccccc2)cc1 | Active | inactive | – | –
C/C(=C\CO)CC/C=C(\C)CC/C=C(\C)Cc1ccc(-c2ccccc2)cc1 | Active | inactive | – | –
CC1=C(C/C=C(\C)CC/C=C(\C)CC/C=C(\C)Cc2ccc3ccccc3c2)C(=O)c2ccccc2C1=O | Active | inactive | – | 1.5
CC1=C(C/C=C(\C)CC/C=C(\C)CC/C=C(\C)Cc2cccc3ccccc23)C(=O)c2ccccc2C1=O | Active | inactive | – | 1.5
CC1=C(C/C=C(\C)CC/C=C(\C)Cc2ccc3ccccc3c2)C(=O)c2ccccc2C1=O | inactive | inactive | – | 1.5
CC1=C(C/C=C(\C)CC/C=C(\C)Cc2ccc(-c3ccccc3)cc2)C(=O)c2ccccc2C1=O | Active | inactive | – | 1.5
CC1=C(C/C=C(\C)CC/C=C(\C)Cc2ccccc2)C(=O)c2ccccc2C1=O | Active | inactive | – | 1.5
C/C(=C\CO)CC/C=C(\C)Cc1cccc(C)c1 | Active | inactive | – | –
C/C(=C\CO)CC/C=C(\C)CC/C=C(\C)Cc1ccc2ccccc2c1 | Active | inactive | – | –
C/C(=C\CO)CC/C=C(\C)Cc1ccccc1 | Active | inactive | – | –
C/C(=C\CO)CC/C=C(\C)CC/C=C(\C)Cc1cccc2ccccc12 | Active | inactive | – | –
C/C(=C\CO)CC/C=C(\C)Cc1cccc2ccccc12 | Active | inactive | – | –
CC(C)=CCC/C(C)=C/CC1=C(C)C(=O)c2ccccc2C1=O | – | – | Active | –
CC1=C(C/C=C(\C)CC/C=C(\C)Cc2cccc3ccccc23)C(=O)c2ccccc2C1=O | Active | inactive | – | 1.5
CC1=C(C/C=C(\C)CC/C=C(\C)CC/C=C(\C)Cc2ccc(-c3ccccc3)cc2)C(=O)c2ccccc2C1=O | Active | inactive | – | 1.5
C/C(=C\CO)CC/C=C(\C)Cc1ccc2ccccc2c1 | Active | inactive | – | –
CC1=C(C/C=C(\C)CC/C=C(\C)Cc2cccc(C)c2)C(=O)c2ccccc2C1=O | Active | inactive | – | 1.5
C/C(=C\CO)CC/C=C(\C)CC/C=C(\C)Cc1ccccc1 | Active | inactive | – | –

— ChEMBL document CHEMBL3603816, “Synthetic Small Molecules Derived from Natural Vitamin K Homologues that Induce Selective Neuronal Differentiation of Neuronal Progenitor Cells” (2015)
